Tested on: MS2 coat protein
Experiment: apparent Kd, MS2 coat protein; higher = weaker binding; RNA-MaP array; FMN 200 µM where present
Summary of the method: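 The apparent Kd is reported as the median of filtered per-cluster binding-curve fits. To get these curves, designs transcribed by stalled E. coli RNA polymerase on Illumina sequencing-chip clusters were titrated with SNAP-549-labelled MS2 coat protein from 0.7 or 1.5 nM, doubling to 3 µM. Titrations were run without and then with constant ligand in 100 mM Tris-HCl pH 7.5, 80 mM KCl, 4 mM MgCl2, BSA, DTT, yeast tRNA and Tween-20, and green signal was normalised to red-channel RNA signal and control-cluster median Fmax.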

[1] = designed as: ON switch for flavin mononucleotide, no ligand
[2] = ligand present: flavin mononucleotide, designed as: ON switch for flavin mononucleotide
[3] = designed as: OFF switch for flavin mononucleotide, no ligand
[4] = ligand present: flavin mononucleotide, designed as: OFF switch for flavin mononucleotide

Sequence | apparent Kd [1] | apparent Kd [2] | apparent Kd [3] | apparent Kd [4]
AAAAAAAAAACUCAGGAUAUAGAUUGUUGAACAUGAGGAUCACCCAUGUAGUGAAAAGCGAAAAACUAGAAGGGAGGAAAAAAAAA | 82.5 nM | 46 nM | – | –
AAAAAAAAAGUAUAGGAUAUCCGAGUGGUAACAUGAGGAUCACCCAUGUGAAGAAAGGAAGAUGAGGAGAAGGAUACAAAAAAAAA | 125 nM | 48.5 nM | – | –
AAAAAACAUGAGGAUCACCCAUGUAAAAAAAUCGCAGGAUAUAGGGUCGCGAAAGCGACCCUAGAAGGGCGAUCCU | 260 nM | 87.7 nM | – | –
AAAAAACAUGAGGAUCACCCAUGUCCUCGGACGUGAGGAUAUGUACAGACUUCGGUCUGUACAGAAGGCACGUCAA | 512 nM | 446 nM | – | –
AAAAAACAUGAGGAUCACCCAUGUGAGGAUAUUAAAAAUAAGAAGGCAUAAAAAAAAAUAAGAAGGCACAUGAA | – | – | 31.7 nM | 44.8 nM
AAAAAGCGAGGAUAUACAUGAGGAUCACCCAUGUCAAAAGAAUAUAAAGAAAUAGGAAGUAGAAGGCGCAAAAA | – | – | 55.9 nM | 56 nM
AAAAAGGCAGGAUAUACAAAACAGGGAAACCUGAAAAGGAAACAUGAGGAUCACCCAUGUAGAAGGGCCAAGAA | – | – | 24.9 nM | 35.3 nM
AAAAAGGGAGGAUAUACAUGAGUAGAUCGUGUAAAAAAAAUACAUGAGGAUCACCCAUGUAGAAGGCCCAAAAA | – | – | 231 nM | 88.2 nM
AAAAAGGUAGGAUAUACGAAAAAAAAGGGUAAAAUAAAUAAACAUGAGGAUCACCCAUGUAGAAGGACCAAAAA | – | – | 25.3 nM | 64.4 nM
AAAAAGUGAGGAUAUACAUGAGAAAAAAAAAUGUAAAAAAAACAUGAGGAUCACCCAUGUAGAAGGCACAAAAA | – | – | 49.7 nM | 82.7 nM
AAAAAGUGAGGAUAUACGAGGAGAAACAACAAACAAACAAAACAUGAGGAUCACCCAUGUAGAAGGCACAAAAA | – | – | 21.1 nM | 26.2 nM
AAAAAGUGAGGAUAUGCGCUGUCCUGUAGACACGAGCAGUCGUAGAAGGCACAUGAGGAUCACCCAUGUUUAAA | – | – | 27.6 nM | 20.2 nM
AAAAAGUGAGGAUAUGGAAAAAAAAAAAAAAAAAAAAAAAACCAGAAGGCACAUGAGGAUCACCCAUGUAAAAA | – | – | 39.6 nM | 39.4 nM
AAAAAUCCAGCGCAGGAUAUCGCAGGGUGCACAUGAGGAUCACCCAUGUGUACCCAAACACCCUGCGAGAAGGGCGUUGGAAAAAA | 11.2 nM | 9.68 nM | – | –
AAAAAUCGAGGAUAUACAUGAGGAUCACCCAUGUGGGACCAAGAAAACACAAAAGAAAGUAGAAGGCGAUAAAA | – | – | 29.2 nM | 113 nM
AAAACACAUGAGGAUCACCCAUGUAUCUGGACCAUAGGAUAUCCGCGCCCACUAGGGUAUGGAGAAGGGUGAGCCC | 161 nM | 122 nM | – | –
AAAACAGAUGGAGGAUAUAGUGUAUGGGCCGUAACGGGAGUAUCGCGCAGACUAGAAGGCCAUUUACAUGAGGAUCACCCAUGU | 164 nM | 56.5 nM | – | –
AAAACGGUAGGAUAUACAUGAGGAUCACCCAUGUUAAAUUUAAAAAUAAAAUUAAAAUGUAGAAGGACCAAAAA | – | – | 32 nM | 32.3 nM
AAAACGUGAGGAUAUGCACCAACCAAGGUUUUUCGGGUACGACAUGAGGAUCACCCAUGUAGAAGGCACGCAAA | – | – | 26.4 nM | 32 nM

Sequence | apparent Kd [1] | apparent Kd [2] | apparent Kd [3] | apparent Kd [4]
AAAAGCAUCCAGUAUCAAAAUACAUGAGGAUCACCCAUGUAGCAGGAUAUCAACGUUCCCGACGGUGAGAAGGGCUAUAUGUUG | – | – | 7.47 nM | 9.26 nM
AAAAGGCUAGGAUAUACAUGAGGAUCACCCAUGUGUACUGGACAUGCGGUAUGCGUAUGUAGAAGGAGUAUAAA | – | – | 14.4 nM | 21.6 nM
AAAAGUUCAGGAUAUACAUGAGGAUCACCCAUGUAGAAAGGAAGUGUAAAAAAAAAGUGUAGAAGGGAGCAUGA | – | – | 31.7 nM | 29.1 nM
AAAAUAAGAACAGGAUAUGUGGGUUCGAAGAGUAAAGCUCUCCACAUGAGGAUCACCCAUGUGCCACAGAAGGGUUCGGGUGAU | 58 nM | 11.8 nM | – | –
AAAAUCUAUAGAGGAUAUCCAUACACUACAUACGGAGAAGGCUAACAAUCAUGAGGACAUGAGGAUCACCCAUGUUGUGACCAU | 24.8 nM | 17.2 nM | – | –
AAAAUGUAAGGAUAUCGUCCCGUAAAUAUCGGGAAAAUUGUCGAGAAGGUACAUGAGGAUCACCCAUGUUCCUG | – | – | 16.7 nM | 18.2 nM
AAAAUGUGAGGAUAUCAGGUGUGCUAGCGUACUGGUACAUCUGAGAAGGCACAUGAGGAUCACCCAUGUUUCUU | – | – | 21.5 nM | 79.7 nM
AAACACGGACAUGAGGAUCACCCAUGUGGCGAAAGCCUUGGGAGAAGGCCGAUAGCAAAGCUAUCGGAGGAUAUCCAUACCGUG | 19.8 nM | 7.72 nM | – | –
AAACAUGUCCGAGGAUAUCUAGAAACAUUUUUAAGAGAAGGCGGACAUGAGGAUCACCCAUGUCUCUCCUCAUCAAAUCCAAGU | – | – | 15.6 nM | 68 nM
AAACCUAUAGGAUAUACAUGAGGAUCACCCAUGUUGCGAUUUUUUAGGUAACAGAUCCGUAGAAGGGUAGGUUA | – | – | 23.8 nM | 57.6 nM
AAAGAACAUGAGGAUCACCCAUGUGAGGAUAUGCGAAAACCGCUGACAAACCAGACGGGCAGAAGGCAUAUGGU | – | – | 56.2 nM | 76.3 nM
AAAGAAGAAAGACAGGAUAUGGAUGGGUAAACAUGAGGAUCACCCAUGUAUAAGAAAGAAAGAAACCAGAAGGGUCAAAAGAAAA | 165 nM | 33.6 nM | – | –
AAAGGGAUUACGGAGGAUAUGGAAAAAAAAACAUGAGGAUCACCCAUGUCAAAAAAAAAAAAGGACCAGAAGGCCGUAAUCUCAAA | 27.3 nM | 18.9 nM | – | –
AAAUAAACUACCAAAAUAUCCUCACAUGAGGAUCACCCAUGUCAGGAUAUUUGUCCUAAAAGGACAGAGAAGGGACGUGGUAGA | – | – | 5.63 nM | 10.7 nM
AAAUAAACUAGCAAAAUUUCCUCACAUGAGGAUCACCCAUGUAAGGAUAUCUGUCCUAAAAGGACAGAGAAGGUACGUGCUAGG | – | – | 4.53 nM | 4.63 nM
AAAUAAAUUAGCAUGAUAUCUUCACAUGAGGAUCACCCAUGUCAGGAUAUUUGUCCUAAAAGGACAGAGAAGGGACAUGCUAUA | – | – | 5.78 nM | 7.76 nM
AAAUAACCUAGCAAAAUUUCCUAACAUGAGGAUCACCCAUGUAGAAGGCUGUCCUAAAAUAGGACAGAGGAUAUACGUGCUAGG | – | – | 5.01 nM | 7 nM
AAAUAACCUAGCAAAAUUUCCUCACAUGAGGAUCACCCAUGUAGAAGGUUAACCUAAUAUAGGAUAAAGGAUAUACGUGCUAGG | – | – | 7.58 nM | 19.9 nM
AAAUACCGGUGAGGAUAUUUAUAAUAGAACUUUAUGAUAUACAUGAGGAUCACCCAUGUUACUUUAAAGAAGGCAUCGGAUAAA | – | – | 18.8 nM | 15 nM

Sequence | apparent Kd [1] | apparent Kd [2] | apparent Kd [3] | apparent Kd [4]
AAAUCAGCAGGAUAUGCGAUGUUAUGCUAGAUAGCGGGACCACAUGAGGAUCACCCAUGUAGAAGGGCUAGAUA | – | – | 34.9 nM | 16.8 nM
AAAUCAGCAGGAUAUGCGAUGUUGUGCUAGAUAGCGGGACCACAUGAGGAUCACCCAUGUAGAAGGGCUAGAUA | – | – | 51.4 nM | 18.9 nM
AAAUGCCUGUCGAUGCUCGACAUGAGGAUCACCCAUGUAUAGCAGGAUAUGCAGACCUGACUCGUGCAGAAGGGCUAUACCUAA | – | – | 12.6 nM | 64.3 nM
AAAUUAAGAAGAGGAUAUUGACAUGAGGAUCACCCAUGUAUUUGGGAGUGUUUACUGAAUUCUUACGAGAAGGUUUACGAACUU | – | – | 278 nM | 211 nM
AAAUUAGGGAGAGGAUAUUGACAUGAGGAUCACCCAUGUAUUUGGGAGUGUUUACUGAAUUCUUACGAGAAGGCUUACGAAAUU | – | – | 320 nM | 255 nM
AAAUUUAACGAAGGAUAUGCUGACAUGAGGAUCACCCAUGUGUGCUUUGUGUUGCUGAAAUGGGAGCAGAAGGUCGUAUACAUA | – | – | – | 128 nM
AAAUUUUGUCAAGGAUAUGUAUAAAAGAGAAGAAAACAUGAGGAUCACCCAUGUAUAUGGUGGGAACAGAAGGUGAUUAAGUAA | – | – | 354 nM | 271 nM
AACACAACAUGAAACAUGAGGAUCACCCAUGUUGUUUGUAAUCAGGAUAUGAUCUCAAGAAUGAAUUAGAAGGGAUAUGGAUUU | 31.8 nM | 39.6 nM | – | –
AACACGAGAGGUGUUGUCUAAUCACAUGAGGAUCACCCAUGUAAGGAUAUCGCGGCUAUCGGCAUCGAGAAGGUACAGGGUGCA | – | – | 165 nM | 58.9 nM
AACAGGCGUGCCCUGAGUCCACAUGAGGAUCACCCAUGUGAGAGAAGGACCCUCGAGAGAGUUGGGUAGGAUAUCUCCGAUGGG | – | – | 24 nM | 57.5 nM
AACAGUACAGGAUAUACAUGAGGAUCACCCAUGUGAGACUUAAGUGGCGUACCACAAAGUAGAAGGGUACUGGA | – | – | 94.7 nM | 545 nM
AACAGUGCUAAUAAAUAAGAUCUACAUGAGGAUCACCCAUGUAAGGAUAUCGUCAGGAAUACUGACGAGAAGGUACAUGCACUG | – | – | 15 nM | 25.9 nM
AACAUCCAAGCGCCCGGGUGGAGGAGAAGGCGGACAUGAGGAUCACCCAUGUGCAGCCACAAGUCCGAGGAUAUCCUUUGUGUU | – | – | 10.6 nM | 20.2 nM
AACAUGAGGAUCACCCAUGUCCCACCAGAAGGCUGGCGGCCACGGUAACGGCCGUGGCAAAUAACAGAGGAUAUGGUGAAUGCA | 66.3 nM | 17.9 nM | – | –
AACCUAUUACAGAAGGCCAGCUACAUGAGGAUCACCCAUGUCGAGUCAUGGAGGAUAUGUAGUAAUUUACUCACAGAUGAGUGA | 22.9 nM | 5.07 nM | – | –
AACGCUAGACUAGGAUAUCGUUUACAUGAGGAUCACCCAUGUAAAGGGUAUUGUCGUCAUACGAACGAGAAGGAGUCGGUAAAU | – | – | 10.4 nM | 26.5 nM
AACUCGUCAGGAUAUGCGCGCAGUUAAUACGCUUCGCAAUUGCAGAAGGGACAUGAGGAUCACCCAUGUAAAUA | – | – | 32.1 nM | 33.1 nM
AACUCGUUAGGAUAUACCGCCAACGAUACCUCGUGAAACAUACAUGAGGAUCACCCAUGUAGAAGGAGCGAGCA | – | – | 16.9 nM | 23.3 nM

From the EternaBench riboswitch data
